Active and inactive are the calls of the source. No cut-off for these calls is given here.
Assays:
[1] = Antiproliferative activity against human HCV-29 cells measured after 48 hrs by MTT assay; format: functional, cell-based; conditions: HCV-29, 48 h
Summary of the method: (§1)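 Cells seeded 5 × 10^3 per well, grown overnight at 37 °C, then exposed to compound at final 1–40 μM (1, 2.5, 5, 7.5, 10, 12.5, 15, 20, 30, 40 μM) for the stated period. MTT added, 4 h at 37 °C, formazan dissolved in DMSO, absorbance read. IC50 = concentration killing 50% of cells relative to untreated control; mean ± S.D. of four independent experiments.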

T-24 [2] = test: Antiproliferative activity against human T24 cells measured after 72 hrs by MTT assay; format: functional, cell-based; conditions: T-24, 72 h; summary of the method: as §1
T-24 [3] = test: Induction of apoptosis in human T24 cells assessed as increase in Cytochrome c expression at 5 to 7.5 uM measured by Western blot analysis; format: functional, cell-based; conditions: dose 5-7.5 µM
Summary of the method: (§2)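 Apoptosis-related proteins measured by Western blot in T24 lysates: 40 μg protein per lane by SDS-PAGE, PVDF transfer, primary and peroxidase-linked secondary antibodies, ECL detection, densitometry of gray values with β-actin as loading control.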

T-24 [4] = test: Induction of apoptosis in human T24 cells assessed as increase in caspase-3 expression at 0 to 5 uM measured by Western blot analysis; format: functional, cell-based; conditions: dose 0-5 µM; summary of the method: as §2
T-24 [5] = test: Up-regulation of p-RIPK3 expression in human T24 cells at 7.5 to 10 uM measured after 16 hrs by Western blot analysis; format: functional, cell-based; conditions: dose 7.5-10 µM
T-24 [6] = test: Up-regulation of p-MLKL expression in human T24 cells at 7.5 to 10 uM measured after 16 hrs by Western blot analysis; format: functional, cell-based; conditions: dose 7.5-10 µM
T-24 [7] = test: Down-regulation of RIPK2 expression in human T24 cells at 7.5 to 10 uM measured in presence of 60 uM Nec-1 after 16 hrs by Western blot analysis; format: functional, cell-based; conditions: dose 7.5-10 µM
Summary of the method: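 T24 cells co-incubated 16 h with or without Nec-1 (60 μM). Lysates quantified by BCA, 40 μg protein resolved by SDS-PAGE, transferred to PVDF, probed with primary and peroxidase-conjugated secondary antibodies, detected by ECL. Band gray values normalized to β-actin loading control.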

T-24 [8] = test: Induction of intracellular reactive oxygen species production in human T24 cells assessed as ROS level at 10 uM measured after 16 hrs by flow cytometry analysis; format: functional, cell-based
Summary of the method: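 After 16 h treatment, floating and adherent T24 cells pooled and loaded with DCFH-DA (final 10 μM) for 30 min at 37 °C in the dark, washed, resuspended in PBS and analyzed by flow cytometry; fluorescence also quantified by luminescence spectrometry. ROS expressed relative to control; mean ± S.D. of three independent experiments.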

T-24 [9] = test: Induction of intracellular reactive oxygen species production in human T24 cells at 5 to 10 uM measured in presence of 60 uM Nec-1 after 16 hrs by flow cytometry analysis; format: functional, cell-based; conditions: dose 5-10 µM
Summary of the method: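 After 5-23 treatment (16 h), floating and adherent T24 cells pooled and loaded with DCFH-DA (final 10 μM) for 30 min at 37 °C in the dark. Cells washed, resuspended in PBS and read by flow cytometry; quantified by luminescence spectrometry as % of control. Runs with zVAD (30 μM) or Nec-1 (60 μM). Three parallel samples.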

[10] = AUC (0 to 48 hrs) in Sprague-Dawley rat at 6 mg/kg, IG measured HPLC analysis; format: ADME, organism-based; parameters: time < 48 hr, dose 6 mg/kg, route ig; conditions: in vivo, po
[11] = AUMC in Sprague-Dawley rat at 12 mg/kg, IG measured HPLC analysis; format: ADME, organism-based; conditions: in vivo, po
[12] = AUMC in Sprague-Dawley rat at 6 mg/kg, IG measured HPLC analysis; format: ADME, organism-based; conditions: in vivo, po
[13] = Absorption rate constant in Sprague-Dawley rat at 12 mg/kg, IG measured HPLC analysis; format: ADME, organism-based; conditions: in vivo, po
[14] = Clearance in Sprague-Dawley rat at 12 mg/kg, IG measured HPLC analysis; format: ADME, organism-based; conditions: in vivo, po
[15] = Half-life in Sprague-Dawley rat at 6 mg/kg, IG measured HPLC analysis; format: ADME, organism-based; conditions: in vivo, po
[16] = MRT (0 to 48 hrs) in Sprague-Dawley rat at 6 mg/kg, IG measured HPLC analysis; format: ADME, organism-based; conditions: in vivo, po
Summary of the method: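 Fasted (12 h) male-unspecified Sprague-Dawley rats (250 ± 20 g), n = 6 per group. Single intragastric dose of suspension (2 mg mL−1 in Tween 80/0.9% NaCl 1.5:5 v/v). Orbital blood drawn at 0.5–48 h and plasma assayed by reversed-phase C18 HPLC-UV. One-compartment fit, weight 1.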

AUC(0-t) at 48 h [10]: 30800 ng·h/mL
AUMC [11]: 1494860 hr2.ng/ml
AUMC [12]: 606261 hr2.ng/ml
Ka [13]: 0.107 h⁻¹
CL/F [14]: 0.659 mL/min
half-life [15]: 6.56 h
MRT last [16]: 9.17 h
SMILES: O=C(Nc1ccc(C(F)(F)F)cc1)Nc1cccc(CNc2nccnc2Cl)c1
IC50 [1]: 30 µM
IC50 (T-24 [2]): 3.55 µM
Activity (T-24 [3]): Active
Activity (T-24 [4]): Active
Activity (T-24 [5]): Active
Activity (T-24 [6]): Active
Activity (T-24 [7]): Active
Activity (T-24 [8]): Active
Activity (T-24 [9]): Active

— ChEMBL document CHEMBL5104108, “Concise synthesis and biological activity evaluation of novel pyrazinyl-aryl urea derivatives against several cancer cell lines, which can especially induce T24 apoptotic and necroptotic cell death” (RSC Med Chem, 2022)
